The source made the active and inactive calls. The calls are words filed in the database; no cut-off is given here.
Tests used:
Axin-2 (Homo sapiens) [1] = target: Axin-2 (Homo sapiens) (UniProt Q9Y2T1); assay: Induction of Axin2 accumulation in human DLD1 cells by Western blot analysis; format: cell-based; details: DLD-1
In short: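 DLD-1 cells exposed to IWR compound at 10μM for a 48 hr assay period; protein levels assessed by Western blot of cell lysates.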

[2] = Inhibition of Wnt3A/[…] pathway activity in mouse L cell expressing Wnt3a assessed as inhibition of […] accumulation at 10 uM after 24 hrs by Western blot analysis; format: cell-based
[3] = Inhibition of Wnt3A/[…] pathway activity in mouse L cell expressing Wnt3a assessed as decrease in phosphorylated Dvl2 level at 10 uM after 24 hrs by Western blot analysis; format: cell-based
[4] = Inhibition of Wnt3A/[…] pathway activity in mouse L cell expressing Wnt3a assessed as decrease in phosphorylated Lrp6 level at 10 uM after 24 hrs by Western blot analysis; format: cell-based
[5] = Inhibition of Wnt2/beta-[…] pathway activity in mouse L cell expressing Wnt2 and STF assessed as decreased firefly luciferase reporter expression; format: cell-based
[6] = Inhibition of Wnt1/beta-[…] pathway activity in mouse L cell expressing Wnt1 and STF assessed as decreased firefly luciferase reporter expression; format: cell-based
[7] = Inhibition of Wnt3A/[…] pathway activity in mouse L cell expressing Wnt3A and STF assessed as decreased firefly luciferase reporter expression; format: cell-based
In short: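 L-Wnt-STF cells (mouse L-cells stably carrying SuperTopFlash firefly luciferase reporter, control reporter and Wnt3A expression construct), ~5K per well; compounds added 24 hrs after seeding; luciferase activities read 24 hrs later; IC50s calculated from these dose-dependent assays.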

Danio rerio = species on record: Danio rerio; assay: Inhibition of caudal fin regeneration after mechanical resection in zebrafish at 10 uM after 7 days; format: functional, organism-based
In short: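 Zebrafish 3-6 months old anaesthetized in 0.02% Tricaine; half of caudal fin resected with razor blade; kept at 28°C in tank water with 10μM compound or DMSO; water and compound replenished daily over assay period.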

L929 = assay: Decrease in beta-[…] accumulation in APC-deficient mouse L cell; format: functional, cell-based
DLD-1 [8] = assay: Decrease in beta-[…] accumulation in human DLD1 cells expressing in APC mutant; format: functional, cell-based
Cos1 = assay: Effect on Axin2 subcellular redistribution in african green monkey Cos1 cells by immunostaining method; format: cell-based; details: Chlorocebus aethiops
Axin-2 (Homo sapiens) [9] = target: Axin-2 (Homo sapiens) (UniProt Q9Y2T1); assay: Induction of Axin2 stabilization in human DLD1 cells assessed as inhibition of Wnt/beta-[…] pathway; format: cell-based; details: DLD-1
HEK293 = assay: Effect on interaction between Axin1-GFP and PP2A in HEK293 cell lysate at 10 uM by Western blot analysis; format: cell-based; details: Homo sapiens
L [10] = assay: Effect on proteasome in mouse L cell expressing Wnt assessed as accumulation of Axin1 by Western blot analysis
In short: (§1)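 L-Wnt-STF cells (L-cells stably carrying Wnt3A, STF firefly luciferase reporter and control reporter) treated with IWR (10μM) or IWP (5μM) compounds, with or without cycloheximide (100μM), over 48 hrs; lysates probed by Western blot.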

L [11] = assay: Effect on proteasome in mouse L cell expressing Wnt assessed as accumulation of beta-[…] by Western blot analysis; in short: as §1
DLD-1 [12] = assay: Inhibition of Axin2 protein degradation in human DLD1 cells by Western blot analysis; format: functional, cell-based
In short: (§2)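 DLD-1 cells treated over a 48 hr assay period with IWR compound (10μM), with or without cycloheximide (100μM); Axin2 protein assessed by Western blot.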

DLD-1 [13] = assay: Inhibition of Axin2 protein degradation in human DLD1 cells by Western blot analysis in presence of 100 uM cyclohexamide; format: functional, cell-based; in short: as §2
[14] = target: Protein Wnt (Danio rerio) (UniProt Q6IYD9); details: 10 uM
Chain of Protein Wnt (Danio rerio) (Q6IYD9 as listed by the source): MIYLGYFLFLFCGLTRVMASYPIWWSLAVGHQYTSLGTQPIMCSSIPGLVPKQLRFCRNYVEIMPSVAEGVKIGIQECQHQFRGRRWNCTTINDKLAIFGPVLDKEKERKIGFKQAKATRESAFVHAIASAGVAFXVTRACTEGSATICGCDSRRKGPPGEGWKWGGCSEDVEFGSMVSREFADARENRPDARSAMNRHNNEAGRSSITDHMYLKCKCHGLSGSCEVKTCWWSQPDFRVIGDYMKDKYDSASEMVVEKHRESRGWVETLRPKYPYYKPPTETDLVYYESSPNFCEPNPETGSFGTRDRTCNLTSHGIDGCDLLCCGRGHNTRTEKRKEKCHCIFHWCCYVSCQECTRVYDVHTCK

[15] = Inhibition of Wnt/beta-[…] pathway activity in mouse L cell expressing Wnt and STF assessed as decreased firefly luciferase reporter expression; format: cell-based
[16] = target: T1, Protein-serine O-palmitoleoyltransferase porcupine (Mus musculus) (UniProt Q9JJJ7); assay: Increase in porcn levels in mouse L cell expressing Wnt and STF; format: cell-based
T1 sequence (whole entry): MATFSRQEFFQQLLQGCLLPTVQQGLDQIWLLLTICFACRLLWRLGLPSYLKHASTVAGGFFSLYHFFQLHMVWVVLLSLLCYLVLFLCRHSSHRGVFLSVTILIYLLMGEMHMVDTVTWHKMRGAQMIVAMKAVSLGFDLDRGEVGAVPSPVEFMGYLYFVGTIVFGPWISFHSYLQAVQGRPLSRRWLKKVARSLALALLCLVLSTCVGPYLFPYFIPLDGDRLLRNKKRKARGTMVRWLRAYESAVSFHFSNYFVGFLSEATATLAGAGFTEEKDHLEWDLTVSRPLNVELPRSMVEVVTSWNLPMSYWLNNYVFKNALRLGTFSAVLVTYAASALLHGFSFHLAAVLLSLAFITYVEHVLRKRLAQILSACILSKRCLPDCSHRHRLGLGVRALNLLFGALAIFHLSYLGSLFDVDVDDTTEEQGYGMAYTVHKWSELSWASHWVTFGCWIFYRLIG

[17] = target: T1, Protein-serine O-palmitoleoyltransferase porcupine (Mus musculus); assay: Effect on porcn Endoplasmic reticulum localization in mouse L cell expressing Wnt and STF; format: cell-based
[18] = target: T2, Protein-serine O-palmitoleoyltransferase porcupine (Homo sapiens) (UniProt Q9H237); assay: Displacement of IWP-PB from porcn in HEK293 lysate by Western blot analysis
T2 sequence (whole entry): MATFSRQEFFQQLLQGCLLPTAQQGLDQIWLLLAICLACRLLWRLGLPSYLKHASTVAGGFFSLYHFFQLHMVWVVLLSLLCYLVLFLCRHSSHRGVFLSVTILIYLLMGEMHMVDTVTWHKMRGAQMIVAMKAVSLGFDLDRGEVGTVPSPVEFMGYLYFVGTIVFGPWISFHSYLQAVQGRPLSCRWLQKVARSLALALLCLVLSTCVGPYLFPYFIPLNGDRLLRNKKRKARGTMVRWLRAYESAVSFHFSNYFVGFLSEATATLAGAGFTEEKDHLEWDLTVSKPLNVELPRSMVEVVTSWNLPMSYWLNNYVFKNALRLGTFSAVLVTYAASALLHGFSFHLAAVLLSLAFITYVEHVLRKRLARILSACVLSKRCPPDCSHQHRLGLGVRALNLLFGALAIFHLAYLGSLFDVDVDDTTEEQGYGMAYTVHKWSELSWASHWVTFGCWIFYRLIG

[19] = target: T2, Protein-serine O-palmitoleoyltransferase porcupine (Homo sapiens); assay: Inhibition of porcn-mediated Shh palmitoylation in human DLD1 lysate by detergent solubility fractionation assessed as [3H]palmitate incorporation at 2.5 uM by autoradiography method
[20] = target: T1, Protein-serine O-palmitoleoyltransferase porcupine (Mus musculus); assay: Inhibition of porcn-mediated Wnt5A palmitoylation in mouse L cell expressing Wnt5A and STF by detergent solubility fractionation assessed as [3H]palmitate incorporation at 2 uM by autoradiography method; format: cell-based
[21] = target: Protein Wnt-3a (Mus musculus) (UniProt P27467); assay: Inhibition of Wnt3A palmitoylation in mouse L cell expressing Wnt3a and overexpressing porcn by detergent solubility fractionation assessed as [3H]palmitate incorporation at 2.5 uM by autoradiography method
Chain of Protein Wnt-3a (Mus musculus) (P27467 whole entry): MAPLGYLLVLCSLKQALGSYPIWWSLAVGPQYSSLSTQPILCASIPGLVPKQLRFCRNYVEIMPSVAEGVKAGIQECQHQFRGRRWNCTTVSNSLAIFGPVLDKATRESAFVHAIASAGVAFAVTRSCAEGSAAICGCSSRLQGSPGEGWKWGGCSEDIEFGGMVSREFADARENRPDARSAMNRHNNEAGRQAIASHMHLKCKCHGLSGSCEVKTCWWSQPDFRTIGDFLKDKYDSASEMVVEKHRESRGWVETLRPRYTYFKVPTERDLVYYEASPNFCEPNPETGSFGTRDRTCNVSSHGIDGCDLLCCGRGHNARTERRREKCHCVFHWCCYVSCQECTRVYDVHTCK

[22] = target: Protein Wnt-3a (Mus musculus) (UniProt P27467); assay: Inhibition of Wnt3A lipidation in mouse L cell expressing Wnt3a and overexpressing porcn at 2 uM by detergent solubility fractionation assay; format: cell-based
[23] = target: Protein Wnt-3a (Homo sapiens) (UniProt P56704); assay: Inhibition of palmitoylation of Wnt3A expressed in mouse L cell by detergent solubility fractionation assessed as [3H]palmitate incorporation at 2.5 uM by autoradiography method; format: cell-based
Chain of Protein Wnt-3a (Homo sapiens) (P56704 whole entry, the tested form may be a part): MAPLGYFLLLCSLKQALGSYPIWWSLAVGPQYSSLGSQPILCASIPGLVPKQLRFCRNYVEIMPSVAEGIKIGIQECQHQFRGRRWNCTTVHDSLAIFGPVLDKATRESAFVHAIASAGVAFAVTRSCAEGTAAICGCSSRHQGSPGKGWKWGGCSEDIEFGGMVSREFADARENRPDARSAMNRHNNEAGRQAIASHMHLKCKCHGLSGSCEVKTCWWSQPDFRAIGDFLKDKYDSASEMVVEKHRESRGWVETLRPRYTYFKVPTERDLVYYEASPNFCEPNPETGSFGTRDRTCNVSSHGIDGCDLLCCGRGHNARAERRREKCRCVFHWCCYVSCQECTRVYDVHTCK

[24] = target: Protein Wnt-3a (Homo sapiens) (UniProt P56704); assay: Inhibition of lipidation of Wnt3A expressed in mouse L cell at 2 uM by detergent solubility fractionation assay; format: cell-based
[25] = target: Lysophospholipid acyltransferase 5 (Mus musculus) (UniProt Q91V01); assay: Inhibition of MBOAT5 mediated Wnt3a pathway activity in mouse L cell expressing Wnt3a assessed as decreased firefly luciferase reporter expression at 0.25 uM to 1 uM; format: cell-based
Chain of Lysophospholipid acyltransferase 5 (Mus musculus) (Q91V01 whole entry): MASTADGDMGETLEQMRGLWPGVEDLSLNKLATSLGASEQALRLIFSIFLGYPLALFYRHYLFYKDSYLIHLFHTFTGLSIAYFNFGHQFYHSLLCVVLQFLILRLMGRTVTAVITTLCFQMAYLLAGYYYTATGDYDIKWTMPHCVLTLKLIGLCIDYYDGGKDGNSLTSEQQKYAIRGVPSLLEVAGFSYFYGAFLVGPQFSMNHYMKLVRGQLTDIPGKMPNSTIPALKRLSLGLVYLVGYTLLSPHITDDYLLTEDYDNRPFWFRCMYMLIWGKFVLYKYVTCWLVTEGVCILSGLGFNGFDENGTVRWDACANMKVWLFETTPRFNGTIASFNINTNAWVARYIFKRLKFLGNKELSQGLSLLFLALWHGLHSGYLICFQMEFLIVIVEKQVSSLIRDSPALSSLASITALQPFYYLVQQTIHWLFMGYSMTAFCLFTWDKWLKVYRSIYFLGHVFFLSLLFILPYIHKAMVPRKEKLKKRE

[26] = target: Membrane-bound glycerophospholipid O-acyltransferase 2 (Mus musculus) (UniProt Q8R3I2); assay: Inhibition of MBOAT2 mediated Wnt3a pathway activity in mouse L cell expressing Wnt3a assessed as decreased firefly luciferase reporter expression at 0.25 uM to 1 uM; format: cell-based
Chain of Membrane-bound glycerophospholipid O-acyltransferase 2 (Mus musculus) (Q8R3I2 whole entry): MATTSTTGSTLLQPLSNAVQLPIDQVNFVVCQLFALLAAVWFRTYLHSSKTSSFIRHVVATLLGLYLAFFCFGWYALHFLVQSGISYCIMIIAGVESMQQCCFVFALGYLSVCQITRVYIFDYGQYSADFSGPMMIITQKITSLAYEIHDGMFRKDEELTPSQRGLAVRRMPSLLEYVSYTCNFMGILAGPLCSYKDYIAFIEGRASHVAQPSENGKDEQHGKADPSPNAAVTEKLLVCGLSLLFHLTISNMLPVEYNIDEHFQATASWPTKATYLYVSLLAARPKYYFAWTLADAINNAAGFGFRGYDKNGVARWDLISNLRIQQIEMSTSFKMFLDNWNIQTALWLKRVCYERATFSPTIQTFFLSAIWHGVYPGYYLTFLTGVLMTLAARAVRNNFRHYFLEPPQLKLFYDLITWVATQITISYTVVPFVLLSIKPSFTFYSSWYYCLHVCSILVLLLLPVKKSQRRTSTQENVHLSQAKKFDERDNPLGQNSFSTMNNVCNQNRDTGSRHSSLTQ

[27] = target: Membrane-bound glycerophospholipid O-acyltransferase 1 (Mus musculus) (UniProt Q8BH98); assay: Inhibition of MBOAT1 mediated Wnt3a pathway activity in mouse L cell expressing Wnt3a assessed as decreased firefly luciferase reporter expression at 0.25 uM to 1 uM; format: cell-based
Chain of Membrane-bound glycerophospholipid O-acyltransferase 1 (Mus musculus) (Q8BH98 whole entry): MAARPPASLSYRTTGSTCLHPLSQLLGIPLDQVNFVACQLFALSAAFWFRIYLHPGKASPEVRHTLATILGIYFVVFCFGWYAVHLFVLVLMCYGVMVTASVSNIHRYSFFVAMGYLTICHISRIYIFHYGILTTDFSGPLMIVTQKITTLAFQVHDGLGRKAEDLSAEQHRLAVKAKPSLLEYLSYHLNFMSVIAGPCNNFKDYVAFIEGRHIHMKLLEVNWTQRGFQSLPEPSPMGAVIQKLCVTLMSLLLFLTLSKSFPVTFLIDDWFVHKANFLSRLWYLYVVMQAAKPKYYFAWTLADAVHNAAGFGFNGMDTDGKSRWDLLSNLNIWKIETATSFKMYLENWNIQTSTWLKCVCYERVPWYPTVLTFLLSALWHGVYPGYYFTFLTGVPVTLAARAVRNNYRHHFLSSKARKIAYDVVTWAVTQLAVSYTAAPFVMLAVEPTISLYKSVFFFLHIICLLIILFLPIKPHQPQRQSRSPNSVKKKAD

[28] = target: Membrane-bound ghrelin O-acyltransferase MBOAT4 (Mus musculus) (UniProt P0C7A3); assay: Inhibition of GOAT mediated Wnt3a pathway activity in mouse L cell expressing Wnt3a assessed as decreased firefly luciferase reporter expression at 0.25 uM to 1 uM; format: cell-based
Chain of Membrane-bound ghrelin O-acyltransferase MBOAT4 (Mus musculus) (P0C7A3 whole entry): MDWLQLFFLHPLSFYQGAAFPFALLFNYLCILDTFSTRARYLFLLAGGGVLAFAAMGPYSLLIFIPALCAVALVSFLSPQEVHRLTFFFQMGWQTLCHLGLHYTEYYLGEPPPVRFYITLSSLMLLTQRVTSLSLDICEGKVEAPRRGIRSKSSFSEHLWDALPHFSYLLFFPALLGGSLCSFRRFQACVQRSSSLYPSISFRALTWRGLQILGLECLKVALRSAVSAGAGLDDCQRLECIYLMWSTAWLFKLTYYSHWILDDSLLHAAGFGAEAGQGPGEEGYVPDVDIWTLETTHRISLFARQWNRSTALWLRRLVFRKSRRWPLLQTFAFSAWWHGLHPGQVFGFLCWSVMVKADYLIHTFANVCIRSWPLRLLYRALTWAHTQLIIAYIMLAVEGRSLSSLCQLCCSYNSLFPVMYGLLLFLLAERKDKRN

[29] = target: Protein-cysteine N-palmitoyltransferase HHAT (Mus musculus) (UniProt Q8BMT9); assay: Inhibition of HHAT mediated Wnt pathway activity in mouse L cell expressing Wnt3a assessed as decreased firefly luciferase reporter expression at 0.25 uM to 1 uM; format: cell-based
Chain of Protein-cysteine N-palmitoyltransferase HHAT (Mus musculus) (Q8BMT9 whole entry): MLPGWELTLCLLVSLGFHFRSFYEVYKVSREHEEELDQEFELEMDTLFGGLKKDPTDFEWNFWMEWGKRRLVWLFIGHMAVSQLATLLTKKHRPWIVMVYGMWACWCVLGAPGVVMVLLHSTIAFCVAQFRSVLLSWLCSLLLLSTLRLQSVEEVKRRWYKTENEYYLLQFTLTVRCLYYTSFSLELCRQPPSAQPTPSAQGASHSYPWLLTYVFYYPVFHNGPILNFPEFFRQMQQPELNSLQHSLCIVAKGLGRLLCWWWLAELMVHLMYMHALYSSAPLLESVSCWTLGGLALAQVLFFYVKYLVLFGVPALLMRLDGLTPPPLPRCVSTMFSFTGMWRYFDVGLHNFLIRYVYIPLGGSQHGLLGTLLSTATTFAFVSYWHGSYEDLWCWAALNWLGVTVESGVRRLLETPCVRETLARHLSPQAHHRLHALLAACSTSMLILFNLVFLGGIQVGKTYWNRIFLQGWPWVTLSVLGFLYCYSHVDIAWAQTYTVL

[30] = target: Sterol O-acyltransferase 1 (Mus musculus) (UniProt Q61263); assay: Inhibition of ACAT mediated Wnt3a pathway activity in mouse L cell expressing Wnt3a assessed as decreased firefly luciferase reporter expression at 0.25 uM to 1 uM; format: cell-based
Chain of Sterol O-acyltransferase 1 (Mus musculus) (Q61263 whole entry): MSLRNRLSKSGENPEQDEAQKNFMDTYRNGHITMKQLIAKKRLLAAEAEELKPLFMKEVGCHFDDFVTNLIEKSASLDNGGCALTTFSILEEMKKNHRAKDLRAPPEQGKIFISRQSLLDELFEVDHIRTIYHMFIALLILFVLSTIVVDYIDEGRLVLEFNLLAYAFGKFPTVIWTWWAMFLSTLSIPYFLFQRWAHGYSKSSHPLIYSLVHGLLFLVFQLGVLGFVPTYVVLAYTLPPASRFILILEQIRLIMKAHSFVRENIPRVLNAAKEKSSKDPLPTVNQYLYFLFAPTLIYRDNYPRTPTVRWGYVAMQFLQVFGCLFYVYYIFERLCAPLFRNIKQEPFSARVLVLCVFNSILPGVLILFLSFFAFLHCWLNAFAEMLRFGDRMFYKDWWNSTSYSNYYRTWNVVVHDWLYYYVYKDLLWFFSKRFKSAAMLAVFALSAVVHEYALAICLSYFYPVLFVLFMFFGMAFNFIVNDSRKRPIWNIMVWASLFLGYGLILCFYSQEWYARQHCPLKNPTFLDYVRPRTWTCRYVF

[31] = target: Protein Wnt-3a (Homo sapiens) (UniProt P56704); assay: Inhibition of Wnt3A secretion in mouse L cell expressing Wnt3a overexpressing Evi assessed as decreased Gaussia luciferase reporter expression at 0.25 uM to 1 uM; format: cell-based
In short: (§3)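 Wnt secretion test: L-cells transiently transfected with Wnt-Gaussia luciferase fusion construct, incubated with compounds immediately after transfection, GL activity measured 48 hrs later.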

[32] = target: Protein Wnt-3a (Homo sapiens) (UniProt P56704); assay: Inhibition of Wnt3A secretion in mouse L cell expressing Wnt3a overexpressing porcn assessed as decreased Gaussia luciferase reporter expression at 0.25 uM to 1 uM; format: cell-based; in short: as §3
[33] = target: Protein Wnt-3a (Homo sapiens) (UniProt P56704); assay: Inhibition of Wnt3A activity in mouse L cell expressing Wnt3A and STF and overexpressing Evi assessed as decreased firefly luciferase reporter expression at 0.25 uM to 1 uM; format: cell-based
[34] = target: Protein Wnt-3a (Homo sapiens) (UniProt P56704); assay: Inhibition of Wnt3A activity in mouse L cell expressing Wnt3A and STF and overexpressing porcn assessed as decreased firefly luciferase reporter expression at 0.25 uM to 1 uM; format: cell-based
[35] = Inhibition of Wnt3A/[…] pathway activity in mouse L cell expressing Wnt3a assessed as inhibition of […] accumulation at 5 uM after 24 hrs by Western blot analysis; format: cell-based
[36] = Inhibition of Wnt3A/[…] pathway activity in mouse L cell expressing Wnt3a assessed as decrease in phosphorylated Dvl2 level at 5 uM after 24 hrs by Western blot analysis; format: cell-based
[37] = Inhibition of Wnt3A/[…] pathway activity in mouse L cell expressing Wnt3a assessed as decrease in phosphorylated Lrp6 level at 5 uM after 24 hrs by Western blot analysis; format: cell-based
[38] = Inhibition of Notch pathway in mouse L cells at 2.5 uM

Chain of Axin-2 (Homo sapiens) (Q9Y2T1 whole entry): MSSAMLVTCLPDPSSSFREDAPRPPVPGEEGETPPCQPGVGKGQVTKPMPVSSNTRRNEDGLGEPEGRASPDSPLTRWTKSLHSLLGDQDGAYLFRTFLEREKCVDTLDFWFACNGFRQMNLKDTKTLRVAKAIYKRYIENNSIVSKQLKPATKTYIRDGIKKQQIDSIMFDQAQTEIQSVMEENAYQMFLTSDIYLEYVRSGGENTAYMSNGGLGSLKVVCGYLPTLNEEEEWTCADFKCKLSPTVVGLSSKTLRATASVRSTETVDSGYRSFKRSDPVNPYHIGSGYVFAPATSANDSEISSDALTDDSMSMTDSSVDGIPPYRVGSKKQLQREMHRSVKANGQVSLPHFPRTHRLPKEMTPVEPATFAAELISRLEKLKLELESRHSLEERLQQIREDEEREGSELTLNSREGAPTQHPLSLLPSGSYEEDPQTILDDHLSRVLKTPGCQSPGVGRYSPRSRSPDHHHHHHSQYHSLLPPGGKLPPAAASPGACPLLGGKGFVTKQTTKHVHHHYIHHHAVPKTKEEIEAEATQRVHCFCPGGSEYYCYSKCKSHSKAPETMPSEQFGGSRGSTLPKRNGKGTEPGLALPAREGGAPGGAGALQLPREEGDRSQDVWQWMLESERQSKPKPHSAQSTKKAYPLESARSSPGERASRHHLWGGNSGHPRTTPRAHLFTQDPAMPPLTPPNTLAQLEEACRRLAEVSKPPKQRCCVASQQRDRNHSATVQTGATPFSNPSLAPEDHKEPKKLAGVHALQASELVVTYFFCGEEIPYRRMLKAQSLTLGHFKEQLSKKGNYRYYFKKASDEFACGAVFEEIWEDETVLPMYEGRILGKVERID

O=C(Nc1cccc2cccnc12)c1ccc(N2C(=O)[C@@H]3[C@H](C2=O)[C@@H]2C=C[C@H]3C2)cc1
Activity (Axin-2 (Homo sapiens) [1]): Active
inhibition [2]: Active
inhibition [3]: inactive
inhibition [4]: inactive
inhibition [5]: Active
inhibition [6]: Active
inhibition [7]: Active
inhibition (Danio rerio): Active
inhibition (L929): Active
inhibition (DLD-1 [8]): Active
Activity (Cos1): inactive
Activity (Axin-2 (Homo sapiens) [9]): Active
Activity (HEK293): inactive
Activity (L [10]): inactive
Activity (L [11]): inactive
inhibition (DLD-1 [12]): Active
inhibition (DLD-1 [13]): inactive
inhibition [14]: Active

Cc1ccnc2c(NC(=O)c3ccc(N4C(=O)[C@@H]5[C@H](C4=O)[C@@H]4C=C[C@H]5C4)cc3)cccc12
Activity (Axin-2 (Homo sapiens) [1]): Active
inhibition [2]: Active
inhibition [3]: inactive
inhibition [4]: inactive
inhibition [5]: Active
inhibition [6]: Active
inhibition [7]: Active
inhibition (Danio rerio): Active
inhibition (DLD-1 [8]): Active
IC50 [15]: 230 nM

Cc1ccc2nc(NC(=O)CSc3nc4c(c(=O)n3-c3ccccc3)SCC4)sc2c1
Activity [16]: Active
Activity [17]: inactive
inhibition [18]: Active
inhibition [19]: inactive
inhibition [20]: Active
inhibition [21]: inactive
inhibition [22]: Active
inhibition [23]: Active
inhibition [24]: Active
inhibition [25]: inactive
inhibition [26]: inactive
inhibition [27]: inactive
inhibition [28]: inactive
inhibition [29]: inactive
inhibition [30]: inactive
inhibition [31]: inactive
inhibition [32]: inactive
inhibition [33]: inactive
inhibition [34]: inactive
inhibition [35]: Active
inhibition [36]: Active
inhibition [37]: Active
inhibition (Danio rerio): inactive
inhibition [38]: inactive
